Calls of active or inactive are those of the source. No cut-off for these calls is given here.
Key:
BaF3 [1] = assay: Inhibition of EGFR-C797S/T790M/L858R mutant expressed in mouse BaF3 cells assessed as inhibition of Akt phosphorylation at 10 to 1000 nM incubated for 6 hrs by Western blotting analysis; format: cell-based; settings: dose 10-1000 nM
How it was run: (§1)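 Ba/F3 cells expressing EGFR-L858R-series mutants treated with inhibitors for 6 h. SDS lysates quantified by BCA, run on SDS-PAGE and blotted to PVDF. Probed for phospho-EGFR (Tyr1068), total EGFR and downstream phospho-proteins.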

BaF3 [2] = assay: Inhibition of EGFR-C797S/T790M/L858R mutant expressed in mouse BaF3 cells assessed as inhibition of ERK phosphorylation at 10 to 1000 nM incubated for 6 hrs by Western blotting analysis; format: cell-based; settings: dose 10-1000 nM; how it was run: as §1
BaF3 [3] = assay: Inhibition of EGFR-C797S/T790M/L858R mutant in mouse BaF3 cells assessed as inhibition of EGFR phosphorylation at 10 to 1000 nM incubated for 6 hrs by Western blotting analysis; format: cell-based; settings: dose 10-1000 nM; how it was run: as §1
BaF3 [4] = assay: Inhibition of EGFR-C797S/T790M/L858R mutant in mouse BaF3 cells assessed as inhibition of S6 phosphorylation at 10 to 1000 nM incubated for 6 hrs by Western blotting analysis; format: cell-based; settings: dose 10-1000 nM; how it was run: as §1
BaF3 [5] = assay: Inhibition of EGFR-C797S/T790M/del19 mutant in mouse BaF3 cells assessed as reduction in EGFR phosphorylation at 300 nM incubated for 6 hrs by Western blotting analysis; format: cell-based
BaF3 [6] = assay: Inhibition of EGFR-C797S/T790M/del19 mutant in mouse BaF3 cells assessed as reduction in S6 phosphorylation at 10 to 1000 nM by Western blotting analysis; format: cell-based; settings: dose 10-1000 nM
PC-9 [7] = assay: Inhibition of EGFR T790M/del19 mutant in human PC-9 cells assessed as reduction in Akt phosphorylation at 10 to 1000 nM by Western blotting analysis; format: cell-based; settings: dose 10-1000 nM
NCI-H460 = assay: Anticancer activity against KRAS-mutated human NCI-H460 cells assessed as reduction in cell viability at 1 to 10000 nM incubated for 72 hrs by CellTiter-Glo assay; format: functional, cell-based; settings: dose 1-10000 nM
PC-9 [8] = assay: Inhibition of EGFR T790M/del19 mutant in human PC-9 cells assessed as reduction in ERK phosphorylation at 10 to 1000 nM by Western blotting analysis; format: cell-based; settings: dose 10-1000 nM
BaF3 [9] = assay: Inhibition of EGFR-C797S/T790M/del19 mutant in mouse BaF3 cells assessed as reduction in S6 protein level at 10 to 1000 nM by Western blotting analysis; format: cell-based; settings: dose 10-1000 nM
BaF3 [10] = assay: Inhibition of EGFR-C797S/T790M/del19 mutant in mouse BaF3 cells assessed as reduction in Akt phosphorylation at 10 to 1000 nM by Western blotting analysis; format: cell-based; settings: dose 10-1000 nM
BaF3 [11] = assay: Inhibition of EGFR-C797S/T790M/del19 mutant in mouse BaF3 cells assessed as reduction in ERK phosphorylation at 10 to 1000 nM by Western blotting analysis; format: cell-based; settings: dose 10-1000 nM
BaF3 [12] = assay: Inhibition of EGFR-C797S/T790M/del19 mutant in mouse BaF3 cells assessed as reduction in EGFR phosphorylation at 10 to 1000 nM by Western blotting analysis; format: cell-based; settings: dose 10-1000 nM
BaF3 [13] = assay: Inhibition of EGFR-C797S/T790M/del19 mutant in mouse BaF3 cells assessed as reduction in Akt protein level at 10 to 1000 nM by Western blotting analysis; format: cell-based; settings: dose 10-1000 nM
BaF3 [14] = assay: Inhibition of EGFR-C797S/T790M/del19 mutant in mouse BaF3 cells assessed as reduction in ERK protein level at 10 to 1000 nM by Western blotting analysis; format: cell-based; settings: dose 10-1000 nM
PC-9 [15] = assay: Inhibition of EGFR T790M/del19 mutant in human PC-9 cells assessed as reduction in EGFR phosphorylation at 10 to 1000 nM by Western blotting analysis; format: cell-based; settings: dose 10-1000 nM
A549 = assay: Anticancer activity against KRAS-mutated human A549 cells assessed as reduction in cell viability at 1 to 10000 nM incubated for 72 hrs by CellTiter-Glo assay; format: functional, cell-based; settings: dose 1-10000 nM
PC-9 [16] = assay: Inhibition of EGFR T790M/del19 mutant in human PC-9 cells assessed as reduction in S6 phosphorylation at 10 to 1000 nM by Western blotting analysis; format: cell-based; settings: dose 10-1000 nM

With `COc1cc(N2CCC(N3CCN(C)CC3)CC2)ccc1Nc1ncnc(Nc2ccccc2S(=O)(=O)C(C)C)n1` as the compound, how does the inhibition (BaF3 [1]) read?
The inhibition was “inactive”.

And the inhibition (BaF3 [2])?
The inhibition was “inactive”.

What about the inhibition (BaF3 [3]) of the same compound?
The inhibition was “inactive”.

And the inhibition (BaF3 [4])?
Its inhibition is “inactive”.

What does the source list for `Cc1cc(Nc2ncc(Cl)c(Nc3ccccc3S(=O)(=O)C(C)C)n2)c(OC(C)C)cc1C1CCNCC1`?
inhibition (BaF3 [1]): inactive; inhibition (BaF3 [2]): inactive; inhibition (BaF3 [3]): inactive; inhibition (BaF3 [4]): inactive

How did the inhibition (BaF3 [5]) turn out when `Cc1ccc(C(=O)Nc2ccc(CN3CCN(C)CC3)c(C(F)(F)F)c2)cc1C#Cc1cnc2cccnn12` was run?
The inhibition was “inactive”.

For `CN(C)C/C=C/C(=O)Nc1cc2c(Nc3ccc(F)c(Cl)c3)ncnc2cc1O[C@H]1CCOC1` [AFATINIB], which inhibition (BaF3 [6]) is on record?
Its inhibition is “inactive”.

What about the inhibition (PC-9 [7]) of the same compound?
The inhibition was “Active”.

What about the Activity (NCI-H460) of the same compound?
The Activity was “Active”.

And the inhibition (PC-9 [8])?
Its inhibition is “Active”.

And the inhibition (BaF3 [9])?
Its inhibition is “inactive”.

And the inhibition (BaF3 [10])?
The inhibition was “inactive”.

And the inhibition (BaF3 [11])?
The inhibition was “inactive”.

And the inhibition (BaF3 [12])?
The inhibition was “inactive”.

And the inhibition (BaF3 [13])?
The inhibition was “inactive”.

And the inhibition (BaF3 [14])?
Its inhibition is “inactive”.

What about the inhibition (PC-9 [15]) of the same compound?
The inhibition was “Active”.

What about the Activity (A549) of the same compound?
Its Activity is “Active”.

What about the inhibition (PC-9 [16]) of the same compound?
Its inhibition is “Active”.
